The text below walks through data of ChEMBL document CHEMBL1140318, “Potent androgen antagonists based on carborane as a hydrophobic core structure” (J Med Chem, 2005).

In the assay the target is Androgen receptor (Homo sapiens) (UniProt P10275). The assay is described as follows: Percent displacement of [3H]DHT binding to human androgen receptor expressed in Escherichia coli strain HB-101 at 10 uM. In a few lines: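 GST-hAR ligand-binding domain expressed in E. coli HB-101 (1 mM IPTG, 27 °C, 4.5 h); crude sonicate diluted to 0.3-0.5 mg/mL protein (20 mM Tris-HCl pH 8.0, 0.3 M KCl, 1 mM EDTA). Incubated 15 h at 4 °C in dark with 4 nM [3H]DHT and 1 μM triamcinolone acetonide (final). Nonspecific binding measured with 200-fold unlabeled DHT. Dextran/γ-globulin-charcoal separation, supernatant scintillation-counted.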
Chain of UniProt P10275 (P10275 whole entry, the tested form may be a part): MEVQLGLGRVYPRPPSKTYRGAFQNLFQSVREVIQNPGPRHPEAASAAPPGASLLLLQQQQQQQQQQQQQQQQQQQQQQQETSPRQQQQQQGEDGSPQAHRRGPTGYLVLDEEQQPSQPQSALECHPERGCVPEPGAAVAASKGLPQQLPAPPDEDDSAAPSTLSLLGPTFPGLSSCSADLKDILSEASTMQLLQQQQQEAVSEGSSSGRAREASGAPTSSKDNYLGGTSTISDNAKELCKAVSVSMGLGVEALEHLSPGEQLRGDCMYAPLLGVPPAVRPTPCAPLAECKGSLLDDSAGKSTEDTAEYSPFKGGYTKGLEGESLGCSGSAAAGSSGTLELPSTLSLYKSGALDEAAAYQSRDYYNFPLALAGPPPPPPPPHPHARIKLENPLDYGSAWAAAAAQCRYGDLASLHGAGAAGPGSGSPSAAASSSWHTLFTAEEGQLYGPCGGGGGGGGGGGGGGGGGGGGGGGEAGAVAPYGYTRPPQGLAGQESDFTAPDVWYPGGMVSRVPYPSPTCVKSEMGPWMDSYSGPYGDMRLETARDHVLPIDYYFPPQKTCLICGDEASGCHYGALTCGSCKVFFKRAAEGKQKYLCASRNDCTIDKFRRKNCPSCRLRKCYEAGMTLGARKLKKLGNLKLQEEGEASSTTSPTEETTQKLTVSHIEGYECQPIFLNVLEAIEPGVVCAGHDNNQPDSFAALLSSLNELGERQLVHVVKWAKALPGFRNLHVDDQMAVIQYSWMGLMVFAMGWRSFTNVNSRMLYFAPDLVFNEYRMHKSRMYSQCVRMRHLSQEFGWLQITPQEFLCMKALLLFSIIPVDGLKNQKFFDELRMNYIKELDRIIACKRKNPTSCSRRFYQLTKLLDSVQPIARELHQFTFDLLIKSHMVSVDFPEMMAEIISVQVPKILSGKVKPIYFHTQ

“1-Hydroxymethyl-12-(3-cyanophenyl)-1,12-dicarbacloso-dodecaborane” displayed a Binding affinity of 95%.

As for “1-(4-Nitrophenyl)-1,12-dicarba-closo-dodecaborane”, the Binding affinity was 29%.

“1-(3-Nitrophenyl)-1,12-dicarba-closo-dodecaborane” returned a Binding affinity of 36%.

Substance “1-Hydroxymethyl-12-(3-nitrophenyl)-1,12-dicarba-closododecaborane” yielded a Binding affinity of 97%.

In the case of “1-(3-Hydroxypropyl)-12-(3-nitrophenyl)-1,12-dicarbacloso-dodecaborane”, the Binding affinity was 39%.

The substance “1-Hydroxymethyl-12-(4-nitrophenyl)-1,12-dicarba-closodod caborane” yielded a Binding affinity of 55%.

“1-Hydroxy-12-(3-cyanophenyl)-1,12-dicarba-closo-dodecaborane” registered a Binding affinity of 66%.

In turn, “1-Hydroxy-12-(4-nitrophenyl)-1,12-dicarba-closo-dodecaborane” showed a Binding affinity of 53%.

The substance “1-Hydroxy-12-(3-nitrophenyl)-1,12-dicarba-closo-dodecaborane” registered a Binding affinity of 75%.

For the substance “1-(3-Nitrophenyl)-1,12-dicarba-closo-dodecaborane-1-carboxylic Acid”, the Binding affinity was 35%.

The substance “1-Hydroxy-12-(4-cyanophenyl)-1,12-dicarba-closo-dodecaborane” had a Binding affinity of 50%.

In turn, “1-(4-Hydroxybutyl)-12-(3-nitrophenyl)-1,12-dicarbacloso-dodecaborane” showed a Binding affinity of 20%.

For “1-Hydroxymethyl-7-(4-nitrophenyl)-1,7-dicarba-closododecaborane”, the Binding affinity amounted to 60%.

“1-Hydroxymethyl-12-(4-cyanophenyl)-1,12-dicarbacloso-dodecaborane”: the Binding affinity was 54%.

“1-(2-Hydroxyethyl)-12-(3-nitrophenyl)-1,12-dicarbacloso-dodecaborane” displayed a Binding affinity of 63%.

As for “1-Hydroxymethyl-7-(3-nitrophenyl)-1,7-dicarba-closododecaborane”, the Binding affinity worked out at 54%.

Consider “1-Methoxycarbonyl-12-(3-nitrophenyl)-1,12-dicarbacloso-dodecaborane”, for which the Binding affinity came out at 18%.
